Columns and labels:
Assay type in all cases: functional
Cucumis sativus = experiment: Plant growth regulatory activity in Cucumis sativus (cucumber) seed assessed as number of root at 10 mg/L at 26 degC measured after 5 days
How it was run: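 Cucumber seeds were incubated at 26 °C in the dark for 72 h, then 10 cotyledons were excised and treated. Incubation continued at 26 °C in the dark for 5 days. Roots were counted, with water-only controls, in triplicate.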

Medicago sativa [1] = experiment: Herbicidal activity against Medicago sativa (alfalfa) assessed as herbicidal damage at 1.5 kg/ha measured after preemergence treatment; settings: pre-emergence
How it was run: (§1)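 Seeds were sown in 6 cm boxes of artificial mixed soil, covered with plastic film until emergence, and grown in a greenhouse. Sprays were applied right after sowing (preemergence) or after the first true leaf expanded (postemergence). Controls received the same amount of water/DMF/Tween 20. Above-ground fresh weight was taken 10 days after treatment, in triplicate, as % damage versus control.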

Tobacco mosaic virus = experiment: Antiviral activity against Tobacco mosaic virus (TMV) inoculated in fresh tobacco leaf at 100 mg/L by half-leaf method
How it was run: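 Half-leaf method on tobacco leaves at the 5-6 growth stage. Leaves were inoculated with TMV by juice-leaf rubbing at 5.88 × 10-2 µg/mL and cut along the main vein. One half was immersed in test solution and the other in double distilled water for 20 min, then cultured at 25 °C for 72 h, in triplicate. Inhibition = 100(CK − A)/CK, from average lesion counts.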

Amaranthus retroflexus [2] = experiment: Herbicidal activity against Amaranthus retroflexus assessed as herbicidal damage at 1.5 kg/ha measured after postemergence treatment; settings: post-emergence; how it was run: as §1
Digitaria sanguinalis [3] = experiment: Herbicidal activity against hairy crabgrass Digitaria sanguinalis (hairy crabgrass) assessed as herbicidal damage at 1.5 kg/ha measured after preemergence treatment; settings: pre-emergence; how it was run: as §1
Medicago sativa [4] = experiment: Herbicidal activity against Medicago sativa (alfalfa) assessed as herbicidal damage at 1.5 kg/ha measured after postemergence treatment; settings: post-emergence; how it was run: as §1
Cladosporium cucumerinum = experiment: Antifungal activity against Cladosporium cucumerinum assessed as inhibition of mycelium growth at 50 mg/L at 26 degC measured after 72 hr
How it was run: (§2)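 Mycelium growth assay on agar. 1 mL test solution (50 mg/L) was poured into a 9 cm plate with 9 mL agar medium. Controls used sterile water in its place. A 4 mm plug from the margin of an actively growing colony was placed in the centre and incubated at 26 °C. Hyphal diameter was measured over 72 h, in triplicate. Inhibition % = (control diameter − treated diameter)/control diameter.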

[5] = test system: Botryosphaeria berengeriana; experiment: Antifungal activity against Botryosphaeria berengeriana assessed as inhibition of mycelium growth at 50 mg/L at 26 degC measured after 72 hr; how it was run: as §2
Alternaria solani = experiment: Antifungal activity against Alternaria solani assessed as inhibition of mycelium growth at 50 mg/L at 26 degC measured after 72 hr; how it was run: as §2
Amaranthus retroflexus [6] = experiment: Herbicidal activity against Amaranthus retroflexus assessed as herbicidal damage at 1.5 kg/ha measured after preemergence treatment; settings: pre-emergence; how it was run: as §1
Brassica napus [7] = experiment: Herbicidal activity against rape Brassica napus (oilseed rape) assessed as herbicidal damage at 1.5 kg/ha measured after preemergence treatment; settings: pre-emergence; how it was run: as §1
Digitaria sanguinalis [8] = experiment: Herbicidal activity against hairy crabgrass Digitaria sanguinalis (hairy crabgrass) assessed as herbicidal damage at 1.5 kg/ha measured after postemergence treatment; settings: post-emergence; how it was run: as §1
Fusarium graminearum = experiment: Antifungal activity against Fusarium graminearum assessed as inhibition of mycelium growth at 50 mg/L at 26 degC measured after 72 hr
How it was run: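 Mycelium growth test on agar plates: 1 mL test solution (50 mg/L) mixed with 9 mL agar medium; sterile water in place of test solution for controls. 4 mm inocula cut from margins of actively growing colonies, placed at plate centre, incubated at 26 °C; mycelium diameter measured over 72 h. Inhibition % from mean hyphal diameter against control. Triplicate.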

Brassica napus [9] = experiment: Herbicidal activity against rape Brassica napus (oilseed rape) assessed as herbicidal damage at 1.5 kg/ha measured after postemergence treatment; settings: post-emergence; how it was run: as §1
Mycosphaerella arachidis = experiment: Antifungal activity against Mycosphaerella arachidis assessed as inhibition of mycelium growth at 50 mg/L at 26 degC measured after 72 hr; how it was run: as §2

Row | SMILES | Activity (Cucumis sativus) [%] | inhibition at 1500 g/ha (Medicago sativa [1]) [%] | Activity (Tobacco mosaic virus) [%] | inhibition at 1500 g/ha (Amaranthus retroflexus [2]) [%] | inhibition at 1500 g/ha (Digitaria sanguinalis [3]) [%] | inhibition at 1500 g/ha (Medicago sativa [4]) [%] | inhibition at 50 µg/mL (Cladosporium cucumerinum) [%] | inhibition at 50 µg/mL [5] [%] | inhibition at 50 µg/mL (Alternaria solani) [%] | inhibition at 1500 g/ha (Amaranthus retroflexus [6]) [%] | inhibition at 1500 g/ha (Brassica napus [7]) [%] | inhibition at 1500 g/ha (Digitaria sanguinalis [8]) [%] | inhibition at 50 µg/mL (Fusarium graminearum) [%] | inhibition at 1500 g/ha (Brassica napus [9]) [%] | inhibition at 50 µg/mL (Mycosphaerella arachidis) [%]
1 | CCOCCOC(=O)/C(C#N)=C(\NCC1CCCO1)C(C)C (stereo unspecified) | 32.5 | 20.3 | 7.2 | 100 | 40 | 60.5 | 0 | 18.2 | 14.3 | 3.2 | 80 | 100 | 33.3 | 97.2 | 28.6
2 | CCC/C(NCC1CCCO1)=C(\C#N)C(=O)OCCOCC (stereo unspecified) | 8.4 | 15 | 0 | 16.4 | 0 | 19.2 | 10.5 | 4.5 | 0 | 0 | 0 | 0 | 23.3 | 36.3 | 32.1
3 | CCOCCOC(=O)/C(C#N)=C(\NCc1ccco1)C(C)C | 2.4 | 4.5 | 0 | 41.9 | 37.8 | 26.3 | 13.2 | 22.7 | 17.9 | 6.3 | 3.3 | 0 | 23.3 | 56.3 | 37.5
4 | CCOCCOC(=O)/C(C#N)=C(/NCC1CCCO1)SC (stereo unspecified) | -0.6 | 21.8 | – | 37.8 | 35.7 | 23.4 | 34.2 | 4.5 | 0 | 9.5 | 0 | 0 | 40 | 47.5 | 17.9
5 | CCOCCOC(=O)/C(C#N)=C(/NCc1ccc(Cl)nc1)SC | -3.6 | 1.5 | 18.3 | 100 | 18.6 | 41.3 | 0 | 22.7 | 7.1 | 13.7 | 68.9 | 89.9 | 6.7 | 100 | 21.4
6 | CCOCCOC(=O)/C(C#N)=C(/CC)NCC1CCOC1 (stereo unspecified) | 41.5 | 6 | 7.2 | 51.6 | 0 | 25.7 | 7.9 | 9.1 | 17.9 | 4.2 | 34.1 | 11.1 | 20 | 68 | 39.3
7 | CCOCCOC(=O)/C(C#N)=C(/CC)NCC1CCCO1 (stereo unspecified) | 2.4 | 3 | 13.2 | 46.1 | 0 | 22.2 | 15.8 | 22.7 | 10.7 | 8.4 | 7.4 | 0 | 20 | 63.7 | 37.5
8 | CCOCCOC(=O)/C(C#N)=C(/CC)NCc1ccoc1 | 23.4 | 2.3 | – | 23.3 | 0 | 0 | 26.3 | 4.5 | 10.7 | 11.6 | 0 | 0 | 33.3 | 33.8 | 35.7
9 | CCOCCOC(=O)/C(C#N)=C(/C)NCc1ccco1 | -0.6 | 12 | – | 32.3 | 42.1 | 5.4 | 21.1 | 22.7 | 0 | 3.2 | 8.5 | 17.2 | 46.7 | 20.1 | 44.6
10 | CCOCCOC(=O)/C(C#N)=C(/NCc1ccco1)SC | 14.4 | 0 | – | 30.2 | 37.8 | 18.6 | 15.8 | 22.7 | 25 | 10.5 | 20.7 | 13.1 | 36.7 | 22.9 | 16.1
11 | CCOCCOC(=O)/C(C#N)=C(/NCC1CCOC1)SC (stereo unspecified) | -9.6 | 0 | – | 43.3 | 5.7 | 4.2 | 21.1 | 27.3 | 21.4 | 22.1 | 0 | 0 | 0 | 50.5 | 25
12 | CCOCCOC(=O)/C(C#N)=C(/C)NCc1ccoc1 | -18.6 | 6.8 | – | 37.1 | 22.8 | 20.4 | 36.8 | 13.6 | 0 | 21.1 | 0 | 0 | 33.3 | 49.8 | 44.6
13 | CCOCCOC(=O)/C(C#N)=C(/C)NCC1CCOC1 (stereo unspecified) | -6.6 | 7.5 | – | 29.5 | 31.4 | 5.4 | 18.4 | 27.3 | 35.7 | 12.6 | 0 | 0 | 0 | 52.3 | 12.5
14 | CCOCCOC(=O)/C(C#N)=C(\NCc1ccoc1)C(C)C | 11.4 | 10.5 | – | 27.4 | 33.6 | 13.2 | 13.2 | 22.7 | 25 | 22.1 | 0 | 0 | 0 | 51.9 | 30.4
15 | CCC/C(NCc1ccco1)=C(\C#N)C(=O)OCCOCC | 14.4 | 0 | – | 31.6 | 22.8 | 12.6 | 13.2 | 9.1 | 10.7 | 0 | 30.7 | 1 | 30 | 22.9 | 3.6
